Consider six molecules from ChEMBL document CHEMBL1687821, “In vivo and in vitro efficacy of chloroquine against Plasmodium malariae and P. ovale in Papua, Indonesia” (Antimicrob Agents Chemother, 2011).

SMILES strings stand for the structures.

The test system of experiment [1] is Plasmodium malariae. Put plainly: Antimalarial activity against Plasmodium malariae ring stage infected in red blood cells in presence of AB+ human serum by drug susceptibility assay. Format: functional, organism-based. The gist of the method:
(§1)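 Field isolates from venous blood, leukocytes removed on CF11 column. Modified WHO schizont-maturation microtest at 2% hematocrit in McCoy's 5A with 20% AB+ serum, 11 twofold dilutions (chloroquine top 5,910 nM). Candle jar, 37.5°C, 15–56 h, stopped at >40% schizonts in the drug-free control. Schizonts (≥5 chromatin dots) per 200 asexual parasites, normalized to control. IC50 from inhibitory sigmoid Emax fit. Isolates grouped by predominant stage at start.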

Experiment [2] has as its system Plasmodium malariae. Put plainly: Antimalarial activity against Plasmodium malariae trophozoite stage infected in red blood cells in presence of AB+ human serum by drug susceptibility assay. Format: functional, organism-based. The gist of the method:
as §1

Experiment [3] deals with Plasmodium ovale. In words: Antimalarial activity against Plasmodium ovale ring stage infected in red blood cells in presence of AB+ human serum by drug susceptibility assay. Format: functional. The gist of the method:
as §1

For experiment [4], the system named is Plasmodium ovale. In words: Antimalarial activity against Plasmodium ovale trophozoite stage infected in red blood cells in presence of AB+ human serum by drug susceptibility assay. Format: functional. The gist of the method: as §1
Experiment [5] relates to Plasmodium ovale. Put plainly: Antimalarial activity against Plasmodium ovale in patients assessed as parasite reduction ratio at 25 mg/kg, po after 48 hrs. Format: functional. The gist of the method: (§2)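 Oral chloroquine tablets (150 mg base each) at 25 mg/kg over 3 days, all doses supervised; dose repeated once if vomited within 60 min. Parasitemia counted on Giemsa-stained thick films as parasites per 200 WBCs by an expert microscopist. Reduction ratio taken at 48 h.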

The test system of experiment [6] is Plasmodium malariae. Put plainly: Antimalarial activity against Plasmodium malariae in patients assessed as parasite reduction ratio at 25 mg/kg, po after 48 hrs. Format: functional. The gist of the method: as §2

In the case of `CCN(CC)Cc1cc(Nc2ccnc3cc(Cl)ccc23)ccc1O`, the IC50 in experiment [1] worked out at 21.7 nM; in experiment [2] it was 19.1 nM; in experiment [3], 4.3 nM.
Regarding `C[C@H]1[C@H](OC(=O)CCC(=O)O)O[C@@H]2O[C@@]3(C)CC[C@H]4[C@H](C)CC[C@@H]1[C@@]24OO3` [ARTESUNATE], the IC50 in experiment [1] is 1.77 nM; in experiment [4], 1.28 nM; in experiment [2], 2.84 nM; in experiment [3], 1.16 nM.
For the molecule `CCN(CC)CCCC(C)Nc1ccnc2cc(Cl)ccc12` (stereo not drawn) [CHLOROQUINE], the IC50 in experiment [1] stood at 14 nM; in experiment [4], 23.2 nM; in experiment [2], 128 nM; in experiment [3], 7.8 nM. Besides, the figures for the Ratio in experiment [5] and in experiment [6] were 150 and 86, respectively.
With `OC(c1cc(C(F)(F)F)nc2c(C(F)(F)F)cccc12)C1CCCCN1` (stereo not drawn) [MEFLOQUINE], the IC50 in experiment [1] is 36.8 nM; in experiment [2] it was 46.9 nM; in experiment [3], 23.8 nM.
In the case of `Clc1ccc2c(N3CCN(CCCN4CCN(c5ccnc6cc(Cl)ccc56)CC4)CC3)ccnc2c1` [PIPERAQUINE], the 50% inhibitory concentration (IC50) in experiment [1] turned out to be 29 nM; in experiment [4], 7.57 nM; in experiment [2], 38.4 nM; in experiment [3], 10.2 nM.
In the case of `COc1ccc2nc3cc(Cl)ccc3c(Nc3cc(CN4CCCC4)c(O)c(CN4CCCC4)c3)c2n1` [PYRONARIDINE], the IC50 in experiment [1] was determined as 4.1 nM; in experiment [2], 7.8 nM; in experiment [3], 0.72 nM.

For orientation: IC50 means the midpoint of a concentration-inhibition curve.
